This is an account of results in ChEMBL document CHEMBL4311941, “Development of Multifunctional Histone Deacetylase 6 Degraders with Potent Antimyeloma Activity” (J Med Chem, 2019).

The target in test [1] is T1, Cereblon/Ikaros (Homo sapiens) (UniProt Q96SW2+Q13422). Nature of the test: Protac activity at CRBN/IKZF1 in human MM1S cells assessed as IKZF1 degradation at 100 nM measured after 6 hrs by Western blot analysis. It is filed as cell-based.
Test [2] concerns the target T1, Cereblon/Ikaros (Homo sapiens). The experiment in a line: Protac activity at CRBN/IKZF1 in human MM1S cells assessed as IKZF1 degradation at 100 nM measured after 6 hrs in presence of E3 ligase ligand pomalidomide by Western blot analysis. It is filed as cell-based.
Test [3] concerns the target Histone deacetylase (Homo sapiens) (UniProt Q13547+O15379+Q9UBN7+Q92769+Q9UQL6+Q8WUI4+Q9BY41+Q96DB2+P56524+Q9UKV0+Q969S8). The note with it: at 100 nM.
Test [4] has as its target Histone deacetylase 4 (Homo sapiens, UniProt P56524). The experiment in a line: Inhibition of human N-terminal tagged human HDAC4 expressed in HEK293T/17 using Boc-[TFA-Lys]-AMC as substrate preincubated for 10 mins followed by substrate addition and measured after 60 mins by fluorescence assay.
Test [5] concerns the target T2, Protein cereblon/Zinc finger protein Aiolos (Homo sapiens) (UniProt Q96SW2+Q9UKT9). The experiment in a line: Protac activity at CRBN/IKZF3 in human MM1S cells assessed as IKZF3 degradation at 100 nM measured after 6 hrs in presence of HDAC6 inhibitor Next-A by Western blot analysis. Format: cell-based. In short, it runs like this:
(§1)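 MM1S cells seeded at 1 × 10^6 per well overnight. Pretreated 1 h with pomalidomide, Next-A, MLN 4924 or DMSO, then given 100 nM degrader or DMSO for 6 h. Lysed in RIPA with protease inhibitors, 10−40 μg protein run on SDS-PAGE and transferred to PVDF. Blots probed for IKZF1/IKZF3, detected by ECL and quantified by densitometry.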
In general terms: In western blotting, separated proteins are transferred to a membrane and probed.

Test [6] has as its target T2, Protein cereblon/Zinc finger protein Aiolos (Homo sapiens). The experiment in a line: Protac activity at CRBN/IKZF3 in human MM1S cells assessed as IKZF3 degradation at 100 nM measured after 6 hrs in presence of E3 ligase ligand pomalidomide by Western blot analysis. It is filed as cell-based. In short, it runs like this: as §1
For test [7], the target named is T3, Protein cereblon/Protein deacetylase HDAC6 (Homo sapiens, UniProt Q9UBN7+Q96SW2). Nature of the test: Protac activity at CRBN/HDAC6 in human MCF7 cells assessed as HDAC6 degradation up to 10 uM incubated for 6 hrs by Western blot analysis. It is filed as cell-based.
Test [8] concerns MM1.S. Nature of the test: Effect on IKZF1 mRNA expression in human MM1S cells at 100 nM measured after 6 hrs by SYBR green dye-based qRT-PCR analysis. Format: functional, cell-based. The essentials:
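After treatment, MM1S cells washed twice with cold PBS. Total RNA extracted and normalized, then reverse-transcribed. 10 ng cDNA amplified with SYBR Green: 50 °C 2 min, 95 °C 2 min, then 40 cycles of 95 °C 1 s / 60 °C 30 s, followed by a melt curve. Expression calculated by the 2−ΔΔCt method.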
(Quantitative PCR measures a nucleic acid by following its amplification.)

Test [9] relates to MM1.S. Nature of the test: Induction of apoptosis in human MM1S cells assessed as cleavage of casapse3 measured after 48 hrs by Western blot analysis. Format: functional, cell-based.
For test [10], the target named is T2, Protein cereblon/Zinc finger protein Aiolos (Homo sapiens). The experiment in a line: Protac activity at CRBN/IKZF3 in human MM1S cells assessed as IKZF3 degradation at 100 nM incubated for 6 hrs followed by compound washout and measured after 12 hrs by Western blot analysis. It is filed as cell-based. In short, it runs like this:
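MM1S cells treated with 100 nM degrader for 6 h, then washed with PBS to remove compound. IKZF3 followed by immunoblot over up to 48 h after washout: RIPA lysate, SDS-PAGE, PVDF transfer, HRP secondary antibody and ECL imaging.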

The target of test [11] is T4, Histone deacetylase 7 (Homo sapiens, UniProt Q8WUI4).
T4 sequence (Q8WUI4 whole entry): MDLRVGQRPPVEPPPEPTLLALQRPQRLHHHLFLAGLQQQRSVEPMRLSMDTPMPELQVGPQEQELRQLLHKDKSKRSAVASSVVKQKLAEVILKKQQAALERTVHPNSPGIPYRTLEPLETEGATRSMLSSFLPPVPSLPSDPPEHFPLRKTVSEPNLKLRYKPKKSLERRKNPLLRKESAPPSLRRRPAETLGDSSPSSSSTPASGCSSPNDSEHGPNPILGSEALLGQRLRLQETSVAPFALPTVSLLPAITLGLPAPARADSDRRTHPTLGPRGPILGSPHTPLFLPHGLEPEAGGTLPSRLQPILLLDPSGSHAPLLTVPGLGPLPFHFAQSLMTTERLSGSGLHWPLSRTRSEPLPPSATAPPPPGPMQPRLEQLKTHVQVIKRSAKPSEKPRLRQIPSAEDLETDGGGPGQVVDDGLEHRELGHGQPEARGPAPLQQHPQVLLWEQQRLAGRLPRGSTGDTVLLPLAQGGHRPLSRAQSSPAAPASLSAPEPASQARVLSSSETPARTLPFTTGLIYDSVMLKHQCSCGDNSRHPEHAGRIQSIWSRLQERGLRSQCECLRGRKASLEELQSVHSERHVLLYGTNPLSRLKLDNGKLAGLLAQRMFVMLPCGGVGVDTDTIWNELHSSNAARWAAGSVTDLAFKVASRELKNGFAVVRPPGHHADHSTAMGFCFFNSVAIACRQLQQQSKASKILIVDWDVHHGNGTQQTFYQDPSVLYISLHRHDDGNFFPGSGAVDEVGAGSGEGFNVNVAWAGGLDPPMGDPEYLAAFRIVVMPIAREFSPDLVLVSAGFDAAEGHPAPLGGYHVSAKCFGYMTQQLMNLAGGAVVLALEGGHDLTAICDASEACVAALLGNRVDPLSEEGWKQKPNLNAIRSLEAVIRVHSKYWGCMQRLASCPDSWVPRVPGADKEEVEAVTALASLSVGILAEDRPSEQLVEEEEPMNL
The experiment in a line: Inhibition of human N-terminal tagged human HDAC7 expressed in HEK293T/17 using Boc-[TFA-Lys]-AMC as substrate preincubated for 10 mins followed by substrate addition and measured after 60 mins by fluorescence assay.

For test [12], the target named is Histone deacetylase 9 (Homo sapiens, UniProt Q9UKV0). Nature of the test: Inhibition of human N-terminal tagged human HDAC9 expressed in HEK293T/17 using Boc-[TFA-Lys]-AMC as substrate preincubated for 10 mins followed by substrate addition and measured after 60 mins by fluorescence assay.
Test [13] has as its target T3, Protein cereblon/Protein deacetylase HDAC6. The experiment in a line: Protac activity at CRBN/HDAC6 in human MM1S cells assessed as HDAC6 degradation at 100 nM measured after 6 hrs in presence of proteasome inhibitor bortezomib by Western blot analysis. It is filed as cell-based.
The target is the same in test [14]. The experiment in a line: Protac activity at CRBN/HDAC6 in human MM1S cells assessed as HDAC6 degradation at 100 nM measured after 6 hrs in presence of HDAC6 inhibitor Next-A by Western blot analysis. Format: cell-based.
For test [15] the target is unchanged. The experiment in a line: Protac activity at CRBN/HDAC6 in human MM1S cells assessed as HDAC6 degradation at 100 nM incubated for 6 hrs followed by compound washout and measured up to 48 hrs by Western blot analysis. Format: cell-based. The essentials:
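MM1S cells treated 6 h with 100 nM, washed with PBS to remove compound, then HDAC6 followed by immunoblot for up to 48 h. Lysis in RIPA; SDS-PAGE and PVDF transfer; primary antibody 4 °C overnight, HRP secondary, ECL.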

Test [16] has as its target T2, Protein cereblon/Zinc finger protein Aiolos (Homo sapiens). Nature of the test: Protac activity at CRBN/IKZF3 in human MM1S cells assessed as IKZF3 degradation measured after 6 hrs by Western blot analysis. It is filed as cell-based.

Active and inactive are the calls of the source. The rule behind the calls is not given here.

T2 sequence (Q96SW2 whole entry, looked up): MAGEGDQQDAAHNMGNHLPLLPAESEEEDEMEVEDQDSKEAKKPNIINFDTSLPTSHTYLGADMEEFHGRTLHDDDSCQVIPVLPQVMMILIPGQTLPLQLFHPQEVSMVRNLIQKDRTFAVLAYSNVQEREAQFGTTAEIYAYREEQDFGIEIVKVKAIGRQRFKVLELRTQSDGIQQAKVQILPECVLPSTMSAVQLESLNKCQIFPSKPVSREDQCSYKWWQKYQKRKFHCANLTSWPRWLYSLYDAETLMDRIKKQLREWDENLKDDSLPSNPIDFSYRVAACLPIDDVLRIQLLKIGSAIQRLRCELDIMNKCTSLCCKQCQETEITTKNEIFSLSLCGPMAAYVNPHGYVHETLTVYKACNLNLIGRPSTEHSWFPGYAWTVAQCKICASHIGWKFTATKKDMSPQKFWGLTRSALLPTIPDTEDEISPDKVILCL
T2 sequence (Q9UKT9 whole entry, looked up): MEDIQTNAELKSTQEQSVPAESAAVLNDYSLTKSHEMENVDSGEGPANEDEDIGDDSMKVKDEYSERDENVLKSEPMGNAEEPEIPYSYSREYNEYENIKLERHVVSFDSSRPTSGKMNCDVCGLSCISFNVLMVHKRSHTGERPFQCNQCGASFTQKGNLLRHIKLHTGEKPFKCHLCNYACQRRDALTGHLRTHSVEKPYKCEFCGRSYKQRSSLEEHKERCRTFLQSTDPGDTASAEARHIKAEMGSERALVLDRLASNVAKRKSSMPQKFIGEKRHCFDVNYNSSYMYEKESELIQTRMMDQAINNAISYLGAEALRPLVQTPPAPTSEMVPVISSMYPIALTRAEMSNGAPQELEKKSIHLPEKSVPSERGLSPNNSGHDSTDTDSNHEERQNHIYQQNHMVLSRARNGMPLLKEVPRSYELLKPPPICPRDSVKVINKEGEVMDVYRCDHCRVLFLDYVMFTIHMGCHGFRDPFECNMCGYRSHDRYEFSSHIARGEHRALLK
T3 sequence (Q96SW2 whole entry, looked up): as the sequence (Q96SW2 whole entry, looked up) above
T3 sequence (Q9UBN7 whole entry, looked up): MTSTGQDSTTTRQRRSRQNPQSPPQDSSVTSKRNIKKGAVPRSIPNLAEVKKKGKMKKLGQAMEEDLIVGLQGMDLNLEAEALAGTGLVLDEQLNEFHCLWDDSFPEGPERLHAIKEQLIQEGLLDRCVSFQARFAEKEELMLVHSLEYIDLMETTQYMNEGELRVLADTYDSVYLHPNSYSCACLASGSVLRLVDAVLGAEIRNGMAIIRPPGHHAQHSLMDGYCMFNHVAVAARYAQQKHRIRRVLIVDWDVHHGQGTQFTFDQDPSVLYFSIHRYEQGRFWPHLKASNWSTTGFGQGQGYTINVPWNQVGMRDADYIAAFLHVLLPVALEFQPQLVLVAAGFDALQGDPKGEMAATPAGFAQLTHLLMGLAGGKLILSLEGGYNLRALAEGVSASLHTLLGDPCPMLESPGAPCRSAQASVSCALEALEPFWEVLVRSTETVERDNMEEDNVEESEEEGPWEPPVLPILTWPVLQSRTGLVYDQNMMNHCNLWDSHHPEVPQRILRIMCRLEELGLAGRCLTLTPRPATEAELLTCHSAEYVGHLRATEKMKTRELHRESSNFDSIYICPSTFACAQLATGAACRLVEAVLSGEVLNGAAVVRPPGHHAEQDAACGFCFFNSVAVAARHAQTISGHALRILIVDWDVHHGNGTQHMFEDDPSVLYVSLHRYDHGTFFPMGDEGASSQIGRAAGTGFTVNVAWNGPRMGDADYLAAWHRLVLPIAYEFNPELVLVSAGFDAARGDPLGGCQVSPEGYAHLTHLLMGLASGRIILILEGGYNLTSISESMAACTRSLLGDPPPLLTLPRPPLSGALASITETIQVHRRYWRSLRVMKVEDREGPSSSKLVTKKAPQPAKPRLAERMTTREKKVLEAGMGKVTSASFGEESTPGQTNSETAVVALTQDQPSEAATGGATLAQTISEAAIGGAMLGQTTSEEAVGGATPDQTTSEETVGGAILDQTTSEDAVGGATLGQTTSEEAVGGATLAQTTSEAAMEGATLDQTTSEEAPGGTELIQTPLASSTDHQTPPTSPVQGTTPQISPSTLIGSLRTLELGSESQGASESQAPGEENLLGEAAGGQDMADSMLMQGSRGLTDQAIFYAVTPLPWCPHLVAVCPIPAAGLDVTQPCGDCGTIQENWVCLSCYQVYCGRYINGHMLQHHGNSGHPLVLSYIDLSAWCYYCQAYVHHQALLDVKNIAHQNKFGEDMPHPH
Sequence of Histone deacetylase 9 (Q9UKV0 whole entry): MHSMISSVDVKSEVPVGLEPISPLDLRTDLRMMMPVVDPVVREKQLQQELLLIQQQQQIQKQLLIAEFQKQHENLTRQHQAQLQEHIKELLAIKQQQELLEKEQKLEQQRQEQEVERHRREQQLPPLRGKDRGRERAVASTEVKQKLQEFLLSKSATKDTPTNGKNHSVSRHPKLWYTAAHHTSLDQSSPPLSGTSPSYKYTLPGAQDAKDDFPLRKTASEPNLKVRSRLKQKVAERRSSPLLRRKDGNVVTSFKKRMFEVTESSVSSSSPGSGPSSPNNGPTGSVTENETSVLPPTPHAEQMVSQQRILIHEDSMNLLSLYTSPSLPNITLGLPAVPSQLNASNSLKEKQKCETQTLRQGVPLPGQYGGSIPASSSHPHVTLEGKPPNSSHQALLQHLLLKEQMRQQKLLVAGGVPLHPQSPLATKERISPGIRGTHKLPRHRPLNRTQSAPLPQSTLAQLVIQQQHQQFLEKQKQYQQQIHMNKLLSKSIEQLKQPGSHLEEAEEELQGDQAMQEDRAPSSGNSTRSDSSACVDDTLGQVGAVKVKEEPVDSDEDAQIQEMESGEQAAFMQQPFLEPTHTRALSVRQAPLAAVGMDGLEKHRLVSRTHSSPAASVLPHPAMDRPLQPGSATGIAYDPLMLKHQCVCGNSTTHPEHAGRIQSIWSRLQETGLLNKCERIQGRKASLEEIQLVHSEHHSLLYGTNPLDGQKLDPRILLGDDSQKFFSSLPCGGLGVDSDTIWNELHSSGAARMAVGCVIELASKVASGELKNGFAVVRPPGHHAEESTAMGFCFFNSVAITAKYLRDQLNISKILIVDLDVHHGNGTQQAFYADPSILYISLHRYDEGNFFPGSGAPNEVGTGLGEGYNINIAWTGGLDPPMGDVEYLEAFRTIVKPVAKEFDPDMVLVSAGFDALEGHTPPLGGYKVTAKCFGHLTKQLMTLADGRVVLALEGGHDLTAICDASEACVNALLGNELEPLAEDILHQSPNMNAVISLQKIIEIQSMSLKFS
Sequence of Histone deacetylase 4 (P56524 whole entry): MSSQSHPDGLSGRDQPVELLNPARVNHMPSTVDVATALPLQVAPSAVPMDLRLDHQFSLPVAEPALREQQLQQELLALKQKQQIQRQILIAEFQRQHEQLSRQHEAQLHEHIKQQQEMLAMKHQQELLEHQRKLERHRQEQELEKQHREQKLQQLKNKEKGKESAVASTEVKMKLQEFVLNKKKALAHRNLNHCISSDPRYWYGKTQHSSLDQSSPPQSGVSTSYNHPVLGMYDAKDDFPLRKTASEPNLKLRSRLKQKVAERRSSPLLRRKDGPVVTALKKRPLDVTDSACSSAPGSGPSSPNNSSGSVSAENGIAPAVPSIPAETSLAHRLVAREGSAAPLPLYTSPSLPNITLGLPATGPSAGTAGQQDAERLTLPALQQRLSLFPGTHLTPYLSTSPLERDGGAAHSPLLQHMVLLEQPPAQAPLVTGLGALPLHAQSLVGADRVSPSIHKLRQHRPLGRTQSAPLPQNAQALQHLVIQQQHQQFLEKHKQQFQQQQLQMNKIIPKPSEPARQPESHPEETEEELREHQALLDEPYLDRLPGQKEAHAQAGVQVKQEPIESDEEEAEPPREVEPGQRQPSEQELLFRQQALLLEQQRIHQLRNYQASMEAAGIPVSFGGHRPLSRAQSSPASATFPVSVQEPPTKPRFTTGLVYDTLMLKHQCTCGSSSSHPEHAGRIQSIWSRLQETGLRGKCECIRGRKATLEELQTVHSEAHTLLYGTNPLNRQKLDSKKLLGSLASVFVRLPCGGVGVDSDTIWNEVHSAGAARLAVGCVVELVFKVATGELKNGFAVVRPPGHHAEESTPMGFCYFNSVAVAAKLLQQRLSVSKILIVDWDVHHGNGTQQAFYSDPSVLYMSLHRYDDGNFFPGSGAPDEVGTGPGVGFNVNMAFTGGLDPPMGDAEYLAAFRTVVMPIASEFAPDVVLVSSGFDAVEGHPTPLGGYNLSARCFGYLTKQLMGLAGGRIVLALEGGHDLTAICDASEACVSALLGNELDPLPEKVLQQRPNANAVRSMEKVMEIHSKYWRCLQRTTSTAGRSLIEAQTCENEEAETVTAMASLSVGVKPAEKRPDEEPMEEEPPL

On to `CCCCN(Cc1ccc(C(=O)NO)cc1)C(=O)Nc1ccc(OCCCCCn2cc(CNc3cccc4c3C(=O)N(C3CCC(=O)NC3=O)C4=O)nn2)cc1` (stereo unspecified), for which the result in test [1], in test [2], in test [5], in test [6], in [7] and in test [8] was Active. Also, the result in [15] was Active. Further, the inhibition entry in [3] was “inactive”. The IC50 in test [4], in test [11] and in test [12] was 0.3 to 30 µM each time. Further, the Activity entry in test [9] and in [16] was “Dose-dependent effect” in each case. Moreover, the outcome in test [10], in test [13] and in [14] was inactive.
